The subject of one assay is Salmonella enterica. Description: Antimicrobial activity against Salmonella enterica KCTC 2930 after 18 hrs by broth dilution method. The class given is functional. The following applies: KCTC 2930, 18 h. In outline: (§1)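 Broth microdilution following CLSI recommendations. Bacteria were grown overnight to stationary phase in Mueller-Hinton broth, then diluted in fresh MHB to 2 × 10^5 CFU/ml. Peptide or antibiotic stocks of 640 μg/ml in 0.01% acetic acid were serially 2-fold diluted to 10 μg/ml, and each was added to the bacterial suspension at 11 μl per 100 μl. Plates were incubated 18 h at 37°C. MIC was taken as the lowest concentration giving no visible turbidity, in triplicate.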

For assay [1], the system named is Staphylococcus aureus. Description: Antimicrobial activity against methicillin-resistant Staphylococcus aureus CCARM 3696 by radial diffusion assay incubated with chymotrypsin. The assay is classed as functional, organism-based.
Another assay relates to Klebsiella oxytoca. Description: Antimicrobial activity against Klebsiella oxytoca KCTC 1686 after 18 hrs by broth dilution method. The assay is classed as functional. The following applies: KCTC 1686, 18 h. The gist of the method: as §1
Assay [2] relates to Staphylococcus aureus. Description: Antimicrobial activity against methicillin-resistant Staphylococcus aureus CCARM 3696 by radial diffusion assay incubated with human wound fluid for 4 hrs. The assay is classed as functional, organism-based.
Assay [3] deals with Staphylococcus aureus. Description: Antimicrobial activity against methicillin-resistant Staphylococcus aureus CCARM 3696 by radial diffusion assay incubated with Pseudomonas aeruginosa Culture supernatant for 1 hr. The class given is functional, organism-based.
The subject of assay [4] is Staphylococcus aureus. In words: Antimicrobial activity against methicillin-resistant Staphylococcus aureus CCARM 3696 after 18 hrs by broth dilution method. The assay is classed as functional. The following applies: CCARM 3696, 18 h. The gist of the method:
(§2)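 Broth dilution per CLSI. Bacteria were grown overnight to stationary phase in Mueller-Hinton broth and diluted in fresh MHB to 2 × 10^5 CFU/ml. Stocks at 640 μg/ml in 0.01% acetic acid were 2-fold serially diluted to 10 μg/ml, and 11 μl was added to 100 μl of bacteria. After 18 h at 37°C, MIC was the lowest concentration with no visible turbidity. Run in triplicate.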

Another assay concerns Micrococcus luteus. Description: Antimicrobial activity against Micrococcus luteus KCTC 9341 after 18 hrs by broth dilution method. The class given is functional. The settings on record: KCTC 9341, 18 h. The gist of the method: as §1
Another assay concerns Pseudomonas aeruginosa. Description: Antimicrobial activity against multidrug-resistant Pseudomonas aeruginosa CCARM 2161 after 18 hrs by broth dilution method. The assay is classed as functional. The following applies: CCARM 2161, 18 h. In outline: as §2
For a further assay, the system named is Enterococcus faecium. In words: Antimicrobial activity against vancomycin-resistant Enterococcus faecium CCARM 5028 after 18 hrs by broth dilution method. The assay is classed as functional. The following applies: CCARM 5028, 18 h. In outline: as §2
Assay [5] deals with Staphylococcus aureus. In words: Antimicrobial activity against methicillin-resistant Staphylococcus aureus CCARM 3696 by radial diffusion assay incubated with chymotrypsin for 1 hr. The class given is functional, organism-based.
Assay [6] concerns Staphylococcus aureus. Description: Antimicrobial activity against methicillin-resistant Staphylococcus aureus CCARM 3696 by radial diffusion assay incubated with Staphylococcus aureus Culture supernatant for 1 hr. The class given is functional, organism-based.
For assay [7], the system named is Staphylococcus aureus. Description: Antimicrobial activity against methicillin-resistant Staphylococcus aureus CCARM 3696 by radial diffusion assay incubated with human wound fluid for 1 hr. The assay is classed as functional, organism-based.
Assay [8] concerns Staphylococcus aureus. In words: Antimicrobial activity against methicillin-resistant Staphylococcus aureus CCARM 3696 by radial diffusion assay incubated with matrix metalloprotease 7 for 1 hr. The assay is classed as functional, organism-based.
In the next assay the test system is Escherichia coli. Description: Antimicrobial activity against Escherichia coli KCTC 1039 after 18 hrs by broth dilution method. The class given is functional. The following applies: KCTC 1039, 18 h. The gist of the method:
as §1

Another assay has as its system Citrobacter freundii. In words: Antimicrobial activity against Citrobacter freundii KCTC 2359 after 18 hrs by broth dilution method. The class given is functional. The settings on record: KCTC 2359, 18 h. The gist of the method:
as §1

Another assay has as its system Bacillus subtilis. In words: Antimicrobial activity against Bacillus subtilis KCTC 2213 after 18 hrs by broth dilution method. The assay is classed as functional. The settings on record: KCTC 2213, 18 h. The gist of the method:
as §1

For another assay, the system named is Listeria monocytogenes. Description: Antimicrobial activity against Listeria monocytogenes KCTC 19111 after 18 hrs by broth dilution method. The assay is classed as functional. The following applies: KCTC 19111, 18 h. The gist of the method: as §1
Assay [9] relates to Staphylococcus aureus. In words: Antimicrobial activity against methicillin-resistant Staphylococcus aureus CCARM 3696 by colony count assay incubated with trypsin for 20 mins. The assay is classed as functional, organism-based. In outline:
(§3)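 Peptide (20 μg) was incubated at 37°C with 50 nM trypsin in 100 μl of 10 mM sodium phosphate, then heated 10 min at 80°C and cooled. MRSA (100 μl, 2 × 10^7 CFU/ml) was added for 5 min. Aliquots were plated on TSA (1.5% agarose, 3% TSB in NaP) and counted after overnight growth at 37°C. Read-out was CFU/ml; repeated three times on different days.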

In assay [10] the test system is Staphylococcus aureus. In words: Antimicrobial activity against methicillin-resistant Staphylococcus aureus CCARM 3696 by colony count assay incubated with trypsin for 10 mins. The class given is functional, organism-based. In outline: as §3
Assay [11] has as its system Staphylococcus aureus. Description: Antimicrobial activity against methicillin-resistant Staphylococcus aureus CCARM 3696 by colony count assay incubated with trypsin for 1 hr. The assay is classed as functional, organism-based. In outline: as §3
Assay [12] concerns Staphylococcus aureus. In words: Antimicrobial activity against methicillin-resistant Staphylococcus aureus CCARM 3696 by radial diffusion assay incubated with matrix metalloprotease 7 for 5 mins. The class given is functional, organism-based.

≈ marks a conversion by molar mass, not a printed value. Calls of active or inactive are those of the source. The calls are words filed in the database; no cut-off is given here. Bridge positions count the residues as written; N and C are the ends. Peptide text beside a SMILES is read from it. I, II: the chains in the order shown.

Turning to `CC(C)C[C@H](NC(=O)CNC(=O)[C@H](Cc1cnc[nH]1)NC(=O)[C@H](Cc1cnc[nH]1)NC(=O)[C@H](CC(C)C)NC(=O)[C@H](CC(C)C)NC(=O)[C@H](C)NC(=O)[C@H](CC(N)=O)NC(=O)[C@H](CC(C)C)NC(=O)[C@H](Cc1c[nH]c2ccccc12)NC(=O)[C@@H](N)CCCCN)C(=O)N[C@@H](CC(N)=O)C(=O)N[C@@H](CSSC[C@H](NC(=O)[C@H](CC(N)=O)NC(=O)[C@H](CC(C)C)NC(=O)CNC(=O)[C@H](Cc1cnc[nH]1)NC(=O)[C@H](Cc1cnc[nH]1)NC(=O)[C@H](CC(C)C)NC(=O)[C@H](CC(C)C)NC(=O)[C@H](C)NC(=O)[C@H](CC(N)=O)NC(=O)[C@H](CC(C)C)NC(=O)[C@H](Cc1c[nH]c2ccccc12)NC(=O)[C@@H](N)CCCCN)C(=O)N[C@@H](C)C(=O)N[C@@H](CCCCN)C(=O)NCC(=O)N[C@H](C(=O)N[C@@H](CC(C)C)C(=O)N[C@@H](C)C(N)=O)C(C)C)C(=O)N[C@@H](C)C(=O)N[C@@H](CCCCN)C(=O)NCC(=O)N[C@H](C(=O)N[C@@H](CC(C)C)C(=O)N[C@@H](C)C(N)=O)C(C)C` (I: H-KWLNALLHHGLNCAKGVLA-NH2 / II: H-KWLNALLHHGLNCAKGVLA-NH2; disulfide I:13-II:13), the MIC against Salmonella enterica was 4 mg/L (≈ 0.973 µM); in the assay with Klebsiella oxytoca, 4 mg/L (≈ 0.973 µM); in the assay on Staphylococcus aureus [4], 4 mg/L (≈ 0.973 µM); against Micrococcus luteus, 4 mg/L (≈ 0.973 µM); against Pseudomonas aeruginosa it was 4 mg/L (≈ 0.973 µM); in the assay with Enterococcus faecium, 2 mg/L (≈ 0.486 µM). In addition, the MIC was determined as 4 mg/L (≈ 0.973 µM) in the assay with Escherichia coli, 4 mg/L (≈ 0.973 µM) in the assay with Citrobacter freundii, 2 mg/L (≈ 0.486 µM) in the assay with Bacillus subtilis and 4 mg/L (≈ 0.973 µM) in the assay on Listeria monocytogenes. Also, the result in the assay with Staphylococcus aureus [1], in the assay on Staphylococcus aureus [2], with Staphylococcus aureus [3], in the assay on Staphylococcus aureus [5], with Staphylococcus aureus [6] and in the assay with Staphylococcus aureus [7] was Active. The outcome with Staphylococcus aureus [8] was Active.
Regarding `CC[C@H](C)[C@H](NC(=O)[C@H](CCCCN)NC(=O)[C@H](CCC(=O)O)NC(=O)[C@H](CCCCN)NC(=O)[C@H](CO)NC(=O)[C@H](CCCCN)NC(=O)[C@H](CCCNC(=N)N)NC(=O)[C@H](Cc1ccccc1)NC(=O)[C@H](Cc1ccccc1)NC(=O)[C@H](CC(=O)O)NC(=O)CNC(=O)[C@H](CC(C)C)NC(=O)[C@@H](N)CC(C)C)C(=O)NCC(=O)N[C@@H](CCCCN)C(=O)N[C@@H](CCC(=O)O)C(=O)N[C@@H](Cc1ccccc1)C(=O)N[C@@H](CCCCN)C(=O)N[C@@H](CCCNC(=N)N)C(=O)N[C@H](C(=O)N[C@H](C(=O)N[C@@H](CCC(N)=O)C(=O)N[C@@H](CCCNC(=N)N)C(=O)N[C@H](C(=O)N[C@@H](CCCCN)C(=O)N[C@@H](CC(=O)O)C(=O)N[C@@H](Cc1ccccc1)C(=O)N[C@@H](CC(C)C)C(=O)N[C@@H](CCCNC(=N)N)C(=O)N[C@@H](CC(N)=O)C(=O)N[C@@H](CC(C)C)C(=O)N[C@H](C(=O)N1CCC[C@H]1C(=O)N[C@@H](CCCNC(=N)N)C(=O)N[C@H](C(=O)N[C@@H](CCC(=O)O)C(=O)N[C@@H](CO)C(=O)O)[C@@H](C)O)C(C)C)[C@@H](C)CC)C(C)C)[C@@H](C)CC` [CATHELICIDIN], the MIC against Salmonella enterica was > 64 mg/L; with Klebsiella oxytoca, > 64 mg/L; in the assay with Staphylococcus aureus [4] it was > 64 mg/L; against Micrococcus luteus it was > 64 mg/L; with Pseudomonas aeruginosa, > 64 mg/L; against Enterococcus faecium it was 32 mg/L (≈ 7.12 µM). Further, the MIC with Escherichia coli amounted to 32 mg/L (≈ 7.12 µM); in the assay on Citrobacter freundii it was 64 mg/L (≈ 14.2 µM); against Bacillus subtilis it was 8 mg/L (≈ 1.78 µM); in the assay on Listeria monocytogenes it was 32 mg/L (≈ 7.12 µM). Moreover, the outcome with Staphylococcus aureus [3], in the assay with Staphylococcus aureus [9], in the assay on Staphylococcus aureus [6], in the assay with Staphylococcus aureus [10] and in the assay on Staphylococcus aureus [12] was inactive. Moreover, the result in the assay on Staphylococcus aureus [11] was Active.
